# Kir21 block: blocks the mouse Kir2.1 inward-rectifier potassium channel. AID 1672. HEK293-Kir2.1, FluxOR thallium flux fluorescence; stronger effect = lower value. B-score at 10 µM. 0.85% of 310,000 active. P35561;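 active = fluorescence ratio B-score at or below minus 3 SD of library scores, with starting-brightness B-score within 2 SD, cut at about -4.2 in these data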;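 also: channel flux triggered by added potassium and thallium sulfate stimulus; B-score of peak minus minimum fluorescence over baseline after thallium stimulus; more negative B-score means stronger Kir2.1 block with less thallium influx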
# KCNK3 block: human KCNK3 channel inhibition, primary screen; CHO-KCNK3 thallium flux, FluxOR fluorescence; stronger effect = lower value; O14649; AID 602410; 0.84% of 340,000 active; B-score at 10 µM;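 active = B-score under library mean minus 4 SD, starting fluorescence ratio at most library mean plus 5 SD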;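 also: more negative B-score means stronger inhibition of thallium flux through KCNK3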
# Target sequence (O14649 whole entry, looked up): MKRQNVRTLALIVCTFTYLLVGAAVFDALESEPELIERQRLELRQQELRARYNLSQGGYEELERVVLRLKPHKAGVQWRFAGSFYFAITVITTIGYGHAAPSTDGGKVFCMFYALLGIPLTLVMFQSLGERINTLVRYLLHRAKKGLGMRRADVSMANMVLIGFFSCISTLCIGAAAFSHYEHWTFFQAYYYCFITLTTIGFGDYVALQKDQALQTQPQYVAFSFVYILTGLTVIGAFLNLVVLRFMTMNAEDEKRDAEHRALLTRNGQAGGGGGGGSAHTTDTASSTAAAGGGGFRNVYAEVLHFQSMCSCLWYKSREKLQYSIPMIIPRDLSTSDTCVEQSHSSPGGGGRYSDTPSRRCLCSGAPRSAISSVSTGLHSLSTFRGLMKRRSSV
# hERG rescue: hERG (human) protection from proarrhythmic block | Q12809 | CHO-hERG, FluxOR thallium flux, dofetilide IC70 present | activation (rescue from dofetilide block), less the hit threshold, % at 10 µM | 0.51% of 310,000 active | AID 1511;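 active = activation above the mean of controls blocked by dofetilide plus 5 SD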;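 also: thallium influx through hERG after potassium depolarization seen as dye fluorescence rise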
# KCNQ1 block: blocks the human KCNQ1 potassium channel; AID 2642; B-score at 10 µM; CHO-K1 KCNQ1, FluxOR thallium flux fluorescence; stronger effect = higher value; 1.3% of 310,000 active; P51787;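 active = compounds whose thallium flux B-score, printed positive for inhibition, exceeds three library SD while starting fluorescence stays within three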;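 also: channel opened by potassium depolarization with thallium stimulus after 20 min compound exposure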
# KCNQ1 act: human KCNQ1 channel potentiation or activation. CHO-K1 KCNQ1, thallium flux FluxOR fluorescence; stronger effect = higher value. 0.35% of 310,000 active. AID 2648. B-score at 10 µM. P51787;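 active = fluorescence ratio B-score, a plate-corrected score, at least three library SD, with initial intensity B-score within 5 SD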
#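 Medium – assay buffer, equal DMSO in all wells · Material – CHO-K1 cell line with stable KCNQ1 potassium channel expression · Signal – kinetic FluxOR thallium fluorescence, 10-s 1-Hz baseline, 110-s post-stimulus read · Compound – single concentration per compound, DMSO matched to controls · Schedule – 37 °C overnight plating, 90-min dark dye load, 20-min compound pretreatment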
# KCNK9 inh: blocks the human KCNK9 two-pore domain potassium channel; Q9NPC2; HEK293 KCNK9, FluxOR thallium flux fluorescence; stronger effect = lower value; B-score at 10 µM; 1.2% of 310,000 active; AID 488922;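 active = ratio B-score over 3 SD below the library mean, with starting fluorescence within 5 SD of its mean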;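 also: negative B-score means less thallium flux so channel inhibition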
# * hit, by the source's call; i = inactive; · = not tested or not shown. Shown are actives, neighbours in structure and some others; about 3.7% of the full set was active somewhere.
SMILES,Kir21 block,KCNK3 block,hERG rescue,KCNQ1 block,KCNQ1 act,KCNK9 inh
CCOC(=O)N1CCN(Cc2c(NC(=O)c3ccco3)sc(C)c2C)CC1,-0.05,i,-4,i,i,i
O=C(CCn1c(=O)oc2ccccc21)N1CCN(c2ccccc2F)CC1,-1.1,i,5.3*,i,i,i
Cc1cccc(-n2cc(-c3ccc([N+](=O)[O-])cc3)[nH]c2=S)c1,1.7,i,-4,i,i,i
COc1ccc(NC(=O)CN(C)C(=O)c2cc3c(s2)CCC(C)C3)cc1 (stereo unspecified),-1.5,i,-13,i,i,i
CC(OC(=O)c1ccc(-c2ccc(O)cc2)cc1)C(=O)NC1CCCCC1C (stereo unspecified),-0.69,i,-6,i,i,i
CCN(CC)CCCNc1ccc(-c2nnc(-c3ccc(OCC(C)C)cc3)o2)cn1,-6.5*,i,-25,9*,i,i
CCN(CC)CCCNC(=O)c1cn(-c2cccc(OC)c2)c(=O)c2ccccc12,-0.5,i,5.0*,i,i,i
CN(CCCCCCN(C)Cc1ccccc1O)Cc1ccccc1O,-5.2*,i,-5,i,i,i
O=C(O)c1ccccc1NC(=O)C(c1ccccc1)c1ccccc1,0.87,i,-5,i,i,i
Oc1cccc2ccc(N3CCOCC3)nc12,-0.47,i,-6,i,i,i
COc1ccc([N+](=O)[O-])c(S(=O)(=O)c2ccc(Cl)cc2)n1,-4.6*,i,-8,i,i,i
CN(CC(=O)Nc1ccccc1C(=O)NC1CC1)Cc1ccccc1F,·,i,·,·,·,·
COc1ccc(-c2csc(NC(=S)NC(=O)c3cccs3)n2)cc1Br,-0.09,i,8.6*,i,9*,i
C1=CC2=NC34CCCCC3CC3=C(CCCC3)N4C2=CC1=NC1CCCCC1 (stereo unspecified),0.06,i,-17,7*,i,i
COc1cc2c(cc1NC(=O)CSc1nnc(COc3ccc(Cl)cc3)n1C)oc1ccccc12,0.63,i,-6,i,11*,i
COc1ccc(C(CCNCc2ccc(N(C)C)cc2)C(C)C)cc1 (stereo unspecified),-5*,i,-16,i,i,i
CN(C)CCNC(=O)c1cc2sc3ccccc3c2s1,-4.2*,i,-12,i,i,i
CCCCOc1ccc(C(=O)NNC(=S)NC(=O)CC)cc1,1.9,i,-12,i,i,i
Brc1ccccc1-c1nc2c3ccccc3ncn2n1,·,-9.4*,·,·,·,·
CC(C)N(C(=O)c1ccc2nc(-c3ccccc3)c(-c3ccccc3)nc2c1)C(C)C,0.64,i,-9,i,i,i
CC(=O)Nc1ccc(OCC(=O)N2CCc3ccccc3C2)cc1,0.72,i,2,i,i,i
O=C(NC1CC2CCCC(C1)N2Cc1ccccc1)c1ccc([N+](=O)[O-])cc1 (stereo unspecified),-1.1,i,-11,i,i,i
CCc1ccc(NC(=O)C(=O)NNC(=O)COc2cccc(OC)c2)cc1,-1.5,i,7.2*,i,28*,i
COCc1nnc(NC(=O)CCc2ccc(OC)cc2)s1,0.95,i,-6,i,i,i
O=C(N/N=C/c1cc(Br)ccc1O)c1ccncc1,1.7,i,-20,i,i,i
SMILES,Kir21 block,KCNK3 block,hERG rescue,KCNQ1 block,KCNQ1 act,KCNK9 inh
O=C(Nc1cc(Cl)ccc1Oc1ccccc1)c1ccccc1F,0.05,i,-5,6*,i,i
CCOc1ccc(N=C(/C(C(=O)C(=O)N2CCOCC2)=C(/O)c2ccccc2)c2ccccc2)cc1,2.8,i,-7,i,i,i
COc1ccc(NC(=O)CN2CCN(c3ccccc3)CC2)cc1,0.63,i,-3,i,i,i
O=C(Nc1ccc(Cl)cc1)N1CCCN(Cc2ccc(F)cc2)C1,-4.5*,i,-14,i,i,i
c1ccc(-c2csc3nnc(SCc4ccc5c(c4)OCCO5)n23)cc1,-5.2*,i,-2,i,i,i
Cc1ccc(C)c(N2CCN(c3ccncc3N)CC2)c1,-2.1,i,-6,i,i,i
O=C(Nn1c(O)c(C=C2N=c3ccccc3=N2)sc1=S)c1ccc(Cl)cc1,-1.9,i,-9,i,i,i
COc1ccc(C)cc1NC(=O)C(=O)NNC(=O)c1ccco1,1.1,i,34*,i,29*,i
COc1ccccc1-c1nnc(SCC(=O)Nc2nc(-c3ccccc3)cs2)n1C,0.05,i,6.1*,i,i,i
CN(C)c1ccc(C2/C(=C(/O)c3ccc(Br)cc3)C(=O)C(=O)N2C)cc1 (stereo unspecified),2.1,i,-8,i,i,i
Cc1ccc(-n2ncc3c(NNC(=O)c4cccs4)ncnc32)cc1,1.7,i,5.7*,i,i,i
CC(C)(C)C(=O)NC(=S)NNC(=O)c1ccc(Cl)cc1Cl,0.02,i,-9,i,16*,i
CSc1nc2ccccc2n1CC(=O)Nc1cc(C(F)(F)F)ccc1N1CCOCC1,-1.6,i,-9,i,i,-7.8*
CC(=O)NNC(=S)NC(=O)C(c1ccccc1)c1ccccc1,0.91,i,-16,i,i,i
COC1(OC)C(/C=C/c2ccc(Cl)cc2)C(C#N)(C#N)C1(OC)OC (stereo unspecified),-0.62,i,-5,10*,i,i
CCOC(=O)C(CSCC(=O)c1ccc(Br)cc1)NC(=O)OC(C)(C)C (stereo unspecified),-0.36,·,-7,i,i,i
Cc1c(C(=O)Nc2ccc(F)c(F)c2)oc2ccc(S(=O)(=O)N3CCCCC3)cc12,0.59,-10*,-4,i,i,i
COc1ccc(C(CCNCc2ccc(OC(C)C)cc2)C(C)C)cc1 (stereo unspecified),-4.5*,i,-25,i,i,i
Cc1ccc(C(=O)Nc2ccccc2C(=O)O)cc1S(=O)(=O)NCc1ccccc1,0.26,i,-7,i,i,i
O=C(O)C1Nc2ccc(Br)cc2C2C=CCC12 (stereo unspecified),0.66,i,-5,i,i,i
CCCc1cc(=O)[nH]c(SCC(=O)N(Cc2ccccc2)C(C)C)n1,0.41,i,-5,i,i,-7*
Cc1ccccc1NC(=S)N1CCCN(Cc2ccc(F)cc2)C1,-4.5*,i,-10,i,i,i

# Bioassay records (PubChem)
